Laboratory results reported in ChEMBL document CHEMBL3612019, “Revisiting 1,3,4-Oxadiazol-2-ones: Utilization in the Development of ABHD6 Inhibitors” (Bioorg Med Chem, 2015).

Key:
[1] = molecular target: T1, Monoglyceride lipase (Homo sapiens, UniProt Q99685); experiment: Inhibition of human MAGL expressed in HEK293 cells pre-incubated for 10 mins before 2-AG substrate addition by HPLC method; format: cell-based; settings: read-out: IC50
T1 sequence (Q99685 whole entry): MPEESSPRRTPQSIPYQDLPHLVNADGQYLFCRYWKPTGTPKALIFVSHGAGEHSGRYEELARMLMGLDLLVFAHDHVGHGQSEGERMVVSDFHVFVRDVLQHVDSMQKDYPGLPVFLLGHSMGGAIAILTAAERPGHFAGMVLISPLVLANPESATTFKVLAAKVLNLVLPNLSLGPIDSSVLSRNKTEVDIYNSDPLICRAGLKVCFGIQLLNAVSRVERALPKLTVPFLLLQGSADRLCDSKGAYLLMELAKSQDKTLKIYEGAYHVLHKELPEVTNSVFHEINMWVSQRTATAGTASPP
Method in brief: (§1)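 Lysates of hMAGL-overexpressing HEK293 cells in 50 mM Tris–HCl pH 7.4 with 1 mM EDTA. After a 10 min preincubation with inhibitor or DMSO, 2-AG was added (final 50 µM) and incubated 10 min at 37 °C. The reaction was stopped and samples centrifuged. Arachidonic acid formation and 2-AG depletion were measured by HPLC. Replicates as for the FAAH assay.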

[2] = molecular target: T2, Monoglyceride lipase (Homo sapiens) (UniProt Q99685); experiment: Inhibition of human MAGL expressed in HEK293 cells at 20 uM pre-incubated for 10 mins before 2-AG substrate addition by HPLC method; format: cell-based; method in brief: as §1
T2 sequence (whole entry): T1 sequence (Q99685 whole entry)

| IC50 [1] [µM] | inhibition [2] [%] | Structure (SMILES) |
| --- | --- | --- |
| 7.94 | – | Nc1cccc(Cn2nc(Oc3ccccc3)oc2=O)c1 |
| – | 33 | COc1nn(Cc2cccc(N)c2)c(=O)o1 |
